The results in this text go back to ChEMBL document CHEMBL1129953, “Heteroaromatic analogs of 1-[2-(diphenylmethoxy)ethyl]- and 1-[2-[bis(4-fluorophenyl)methoxy]ethyl]-4-(3-phenylpropyl)piperazines (GBR 12935 and GBR 12909) as high-affinity dopamine reuptake inhibitors” (J Med Chem, 1997).

In assay [1] the target is T1, Monoamine transporters; serotonin & dopamine (Rattus norvegicus) (UniProt P31652+P23977). The assay can be described thus: Ratio of reuptake inhibition of 5-HT with respect to DA. Format: functional.
In assay [2] the target is T1, Monoamine transporters; serotonin & dopamine (Rattus norvegicus). The experiment in a line: Ratio of binding affinity on SERT with respect to DA. Format: protein assay.
The target of assay [3] is T2, Sodium-dependent dopamine transporter (Rattus norvegicus, UniProt P23977). The experiment in a line: Reuptake inhibition at the dopamine transporter labeled with radioligand [3H]dopamine on synaptosomes obtained from rat caudate. Format: functional, subcellular, Brain. A digest of the protocol: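 Rat caudate synaptosomes (10% sucrose homogenate, 1000g supernatant). [3H]DA at 5 nM final in Krebs-phosphate buffer pH 7.4 with ascorbic acid and 50 μM pargyline. Incubated 15 min at 25 °C. Nonspecific uptake defined with 1 μM GBR 12909. Filtered over GF/B filters and counted. IC50 reported.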

Assay [4] concerns the target T3, Sodium-dependent serotonin transporter (Rattus norvegicus, UniProt P31652). The assay can be described thus: Binding affinity was determined at the Serotonin transporter labeled with radioligand [125 I] RTI-55. A digest of the protocol:
(§1)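 Triplicate incubation 18–24 h at 4 °C, then filtration over PEI-presoaked GF/B filters. Eight-point inhibition curves (90–10% of control) give the IC50.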

Assay [5] deals with T2, Sodium-dependent dopamine transporter. The assay can be described thus: Binding affinity was determined at the dopamine transporter labeled with radioligand [125 I] RTI-55. A digest of the protocol:
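Incubated in triplicate 18–24 h at 4 °C to equilibrium. Filtered over PEI-presoaked GF/B filters. Eight-point inhibition curves spanning 90% to 10% of control. IC50 reported.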

Assay [6] addresses Sodium-dependent dopamine transporter (Rattus norvegicus) (UniProt P23977). The experiment in a line: Ratio of reuptake inhibition on DA with respect to binding affinity of DA. The assay is classed as functional.
The target in assay [7] is T2, Sodium-dependent dopamine transporter. The experiment in a line: Binding affinity at the dopamine transporter using [125I]RTI-55 in rat caudate membranes. The assay is classed as cell membranes. A digest of the protocol: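 [125I]RTI-55 at 0.01 nM (SA 2200 Ci/mmol). […] Incubated in triplicate 18–24 h at 4 °C to equilibrium. Filtered over PEI-presoaked GF/B filters. Eight-point inhibition curves spanning 90% to 10% of control. IC50 reported.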

The target in assay [8] is T3, Sodium-dependent serotonin transporter. The assay can be described thus: Binding affinity at the serotonin transporter using [125I]RTI-55 in rat caudate membranes. Format: cell membranes. A digest of the protocol: as §1

Chain of Sodium-dependent dopamine transporter (Rattus norvegicus) (P23977 whole entry): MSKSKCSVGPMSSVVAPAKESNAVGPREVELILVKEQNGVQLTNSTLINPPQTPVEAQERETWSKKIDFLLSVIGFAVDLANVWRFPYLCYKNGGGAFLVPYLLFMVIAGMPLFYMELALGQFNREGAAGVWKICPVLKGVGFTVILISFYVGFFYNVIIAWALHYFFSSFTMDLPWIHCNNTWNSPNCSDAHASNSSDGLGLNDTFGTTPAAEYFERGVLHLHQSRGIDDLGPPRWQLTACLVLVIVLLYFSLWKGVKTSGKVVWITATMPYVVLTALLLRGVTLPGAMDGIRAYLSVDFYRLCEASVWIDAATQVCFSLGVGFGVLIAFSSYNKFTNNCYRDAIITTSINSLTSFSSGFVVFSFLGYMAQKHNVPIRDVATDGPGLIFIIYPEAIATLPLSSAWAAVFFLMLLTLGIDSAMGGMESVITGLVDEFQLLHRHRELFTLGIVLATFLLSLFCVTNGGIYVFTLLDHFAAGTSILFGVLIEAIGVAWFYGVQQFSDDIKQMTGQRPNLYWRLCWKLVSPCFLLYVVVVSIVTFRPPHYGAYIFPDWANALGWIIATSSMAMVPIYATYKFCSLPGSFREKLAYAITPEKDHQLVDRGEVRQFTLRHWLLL
T2 sequence (P23977 whole entry): as above
T1 sequence (P23977 whole entry, looked up): as the sequence (P23977 whole entry) above
T1 sequence (P31652 whole entry, looked up): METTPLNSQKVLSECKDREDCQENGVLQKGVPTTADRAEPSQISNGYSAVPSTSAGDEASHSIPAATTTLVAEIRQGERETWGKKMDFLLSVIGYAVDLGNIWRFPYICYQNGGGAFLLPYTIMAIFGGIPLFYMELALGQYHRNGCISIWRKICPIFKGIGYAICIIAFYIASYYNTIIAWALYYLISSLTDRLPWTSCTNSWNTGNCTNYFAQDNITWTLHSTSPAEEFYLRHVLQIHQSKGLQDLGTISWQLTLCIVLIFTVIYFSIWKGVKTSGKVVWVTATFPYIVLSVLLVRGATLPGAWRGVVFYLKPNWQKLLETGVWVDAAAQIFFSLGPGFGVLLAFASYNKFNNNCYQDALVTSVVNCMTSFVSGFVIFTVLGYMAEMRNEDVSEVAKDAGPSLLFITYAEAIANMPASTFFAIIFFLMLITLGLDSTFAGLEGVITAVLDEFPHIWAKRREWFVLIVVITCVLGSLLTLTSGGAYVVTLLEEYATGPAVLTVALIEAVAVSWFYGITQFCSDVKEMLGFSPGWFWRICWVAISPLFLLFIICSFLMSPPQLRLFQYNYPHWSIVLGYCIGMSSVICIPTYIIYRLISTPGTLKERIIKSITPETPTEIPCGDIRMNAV
T3 sequence (P31652 whole entry): as the sequence (P31652 whole entry, looked up) above

In the case of `Fc1ccc(C(OCCN2CCN(C/C=C/c3cccs3)CC2)c2ccc(F)cc2)cc1`, the Ratio stood at 29 in assay [1], 40 in assay [2] and 5.9 in assay [6]. In addition, the IC50 – broadly, the concentration that inhibits the measured activity by half – came to 13 nM in assay [3], 88 nM in assay [4] and 2.2 nM in assay [5].
As for `c1ccc(C(OCCN2CCN(CCCc3nc4ccccc4[nH]3)CC2)c2ccccc2)cc1`, the results for the Ratio in assay [1], in assay [2] and in assay [6] were 39, 13 and 0.7, respectively. In addition, the IC50 in assay [7] amounted to 23 nM; in assay [3] it was 17 nM; in assay [8], 309 nM.
Turning to `Fc1ccc(C(OCCN2CCN(Cc3ccc4ccccc4c3)CC2)c2ccc(F)cc2)cc1`, the Ratio in assay [1] worked out at 20; in assay [2], 39; in assay [6] it was 3.8. Further, the IC50 in assay [7] was 8 nM; in assay [3], 30 nM; in assay [8], 312 nM.
Turning to `Fc1ccc(C(OCCN2CCN(Cc3cccc4ccccc34)CC2)c2ccc(F)cc2)cc1`, the values for the Ratio in assay [1], in assay [2] and in assay [6] were < 1, 8 and 10.1, respectively. The IC50 was found to be 31 nM in assay [7], 312 nM in assay [3] and 243 nM in assay [8].
Consider `Fc1ccc(C(OCCN2CCN(Cc3cnc4ccccc4c3)CC2)c2ccc(F)cc2)cc1`, for which the Ratio in assay [1] came out at 12; in assay [2], 30; in assay [6], 4.6. The results for the IC50 in assay [7], in assay [3] and in assay [8] were 16 nM, 74 nM and 485 nM, respectively.
As to `c1ccc(C(OCCN2CCN(Cc3ccc4ncccc4c3)CC2)c2ccccc2)cc1`, the Ratio turned out to be 12 in assay [1], 4 in assay [2] and 0.7 in assay [6]. Moreover, the figures for the IC50 in assay [7], in assay [3] and in assay [8] were 190 nM, 140 nM and 845 nM, respectively.
On to `Fc1ccc(C(OCCN2CCN(Cc3cc4ccccc4s3)CC2)c2ccc(F)cc2)cc1`, for which the Ratio in assay [1] was found to be 36; in assay [2], 121; in assay [6], 8.3. For the same compound, the IC50 in assay [7] turned out to be 4.1 nM; in assay [3] it was 34 nM; in assay [8] it was 495 nM.
On to `c1ccc(C(OCCN2CCN(Cc3cc4ccccc4s3)CC2)c2ccccc2)cc1`, for which the Ratio was 184 in assay [1], 131 in assay [2] and 1.1 in assay [6]. Further, the figures for the 50% inhibitory concentration (IC50) in assay [7], in assay [3] and in assay [8] were 18 nM, 19 nM and 2420 nM, respectively.
As to `c1ccc(C(OCCN2CCN(Cc3cccc4ccccc34)CC2)c2ccccc2)cc1`, the Ratio is < 1 in assay [1], 3 in assay [2] and 3.6 in assay [6]. Moreover, the IC50 in assay [7] came to 114 nM; in assay [3], 406 nM; in assay [8] it was 336 nM.
For the compound `Fc1ccc(C(OCCN2CCN(C/C=C/c3cccnc3)CC2)c2ccc(F)cc2)cc1`, the Ratio amounted to 46 in assay [1], 25 in assay [2] and 1.1 in assay [6]. Besides, the IC50 in assay [3] came out at 14.5 nM; in assay [4], 334 nM; in assay [5], 13.6 nM.
On to `c1ccc(C(OCCN2CCN(CCCc3cccnc3)CC2)c2ccccc2)cc1`, for which the Ratio is 53 in assay [1], 31 in assay [2] and 0.9 in assay [6]. Moreover, the IC50 in assay [7] stood at 78 nM; in assay [3], 70 nM; in assay [8], 2420 nM.
Consider `c1ccc(C(OCCN2CCN(Cc3ccc4ccccc4n3)CC2)c2ccccc2)cc1`, for which the Ratio in assay [1] is 21; in assay [2] it was 10; in assay [6], 1. For the same compound, the IC50 in assay [7] worked out at 199 nM; in assay [3], 192 nM; in assay [8], 1990 nM.
On to `c1ccc(C(OCCN2CCN(Cc3nc4ccccc4[nH]3)CC2)c2ccccc2)cc1`, for which the Ratio worked out at 110 in assay [1], 41 in assay [2] and 0.8 in assay [6]. For the same compound, the IC50 in assay [7] was found to be 46 nM; in assay [3], 37 nM; in assay [8], 1880 nM.
Take `c1ccc(C(OCCN2CCN(Cc3cnc4ccccc4c3)CC2)c2ccccc2)cc1`: the Ratio in assay [1] stood at 27; in assay [2] it was 16; in assay [6], 1.5. Besides, the results for the concentration for half-maximal inhibition (IC50) in assay [7], in assay [3] and in assay [8] were 72 nM, 111 nM and 1160 nM, respectively.
In the case of `c1ccc(C(OCCN2CCN(CCCc3cccs3)CC2)c2ccccc2)cc1`, the Ratio in assay [1] was determined as 205; in assay [2], 162; in assay [6], 1.9. In addition, the figures for the IC50 in assay [7], in assay [3] and in assay [8] were 5.2 nM, 9.7 nM and 842 nM, respectively.
Regarding `c1ccc(C(OCCN2CCN(CCCc3ccco3)CC2)c2ccccc2)cc1`, the Ratio came out at 300 in assay [1], 234 in assay [2] and 1.3 in assay [6]. Moreover, the IC50 was 6.5 nM in assay [7], 8.5 nM in assay [3] and 1520 nM in assay [8].
In the case of `C(=C\c1ccco1)/CN1CCN(CCOC(c2ccccc2)c2ccccc2)CC1`, the Ratio in assay [1] was found to be 281; in assay [2], 367; in assay [6] it was 1.9. For the same compound, the figures for the IC50 in assay [7], in assay [3] and in assay [8] were 5 nM, 9.6 nM and 1840 nM, respectively.
On to `C(=C\c1cccs1)/CN1CCN(CCOC(c2ccccc2)c2ccccc2)CC1`, for which the figures for the Ratio in assay [1], in assay [2] and in assay [6] were 200, 184 and 1.6, respectively. The IC50 in assay [7] was found to be 6.4 nM; in assay [3], 10 nM; in assay [8], 1170 nM.
In the case of `Fc1ccc(C(OCCN2CCN(Cc3nc4ccccc4[nH]3)CC2)c2ccc(F)cc2)cc1`, the Ratio is 40 in assay [1], 17 in assay [2] and 1.3 in assay [6]. Moreover, the IC50 amounted to 15 nM in assay [7], 20 nM in assay [3] and 256 nM in assay [8].
In the case of `Fc1ccc(C(OCCN2CCN(Cc3ccc4ccccc4n3)CC2)c2ccc(F)cc2)cc1`, the Ratio in assay [1] is 3; in assay [2], < 1; in assay [6] it was 1.9. Moreover, the IC50 in assay [7] came out at 56 nM; in assay [3] it was 106 nM; in assay [8] it was 51 nM.
For the compound `Fc1ccc(C(OCCN2CCN(CCCc3nc4ccccc4[nH]3)CC2)c2ccc(F)cc2)cc1`, the figures for the Ratio in assay [1], in assay [2] and in assay [6] were 9, 11 and 3.2, respectively. The IC50 was 2.5 nM in assay [7], 8.1 nM in assay [3] and 28 nM in assay [8].
Turning to `Fc1ccc(C(OCCN2CCN(Cc3ccc4ncccc4c3)CC2)c2ccc(F)cc2)cc1`, the Ratio in assay [2] was found to be 9; in assay [6] it was 1.2. The half-inhibitory concentration (IC50) amounted to 62 nM in assay [7] and 551 nM in assay [8].
As for `C(=C\c1cccnc1)/CN1CCN(CCOC(c2ccccc2)c2ccccc2)CC1`, the Ratio in assay [1] was 57; in assay [2], 61; in assay [6], 1.5. The half-inhibitory concentration (IC50) in assay [7] was 44 nM; in assay [3] it was 64 nM; in assay [8] it was 2760 nM.
Take `Fc1ccc(C(OCCN2CCN(C/C=C/c3ccco3)CC2)c2ccc(F)cc2)cc1`: the Ratio was determined as 61 in assay [1], 62 in assay [2] and 4 in assay [6]. Besides, the IC50 in assay [3] was 7.2 nM; in assay [4], 109 nM.
